Source: ChEMBL document CHEMBL5236662, “Synthesis and biological evaluation of tert-butyl ester and ethyl ester prodrugs of L-γ-methyleneglutamic acid amides for cancer” (Bioorg Med Chem, 2023)

Tests used:
[1] = AUC (0 to infinity) in CD-1 mouse brain at 2.5 mg/kg, ip measured for 24 hrs by LC-MS/MS analysis; assay type: ADME, organism-based; design: dose 2.5 mg/kg, time 24 hrs, route ip; details: in vivo
In short: (§1)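 Male CD1 mice (25–30 g), fasted ~4 h, given 2.5 mg/kg ip in 5% DMSO/95% normal saline. Brain, liver and kidney were taken at pre-dose, 0.5, 2, 4 and 24 h and homogenized in 5 volumes PBS. Homogenates got tolbutamide internal standard and acetonitrile protein precipitation. UPLC-MS/MS used MRM. Parameters came from noncompartmental analysis.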

[2] = Cmax in CD-1 mouse kidney at 2.5 mg/kg, ip measured for 24 hrs by LC-MS/MS analysis; assay type: ADME, organism-based; design: dose 2.5 mg/kg, time 24 hrs, route ip; details: in vivo; in short: as §1
[3] = Cytotoxicity against human MCF-10A cells assessed as inhibition of cell growth incubated for 24 hrs by Hoechst 33342/propidium iodide staining based fluorescence analysis; assay type: toxicity; details: human, MCF-10A cells
[4] = Tmax in CD-1 mouse plasma at 2.5 mg/kg, ip measured for 24 hrs by LC-MS/MS analysis; assay type: ADME, organism-based; details: in vivo
In short: (§2)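 Fasted (~4 h) male CD1 mice, n = 24 per route, received 2.5 mg/kg iv or ip in 5% DMSO/95% normal saline. Blood was drawn into K2EDTA at pre-dose, 0.083, 0.5, 1, 2, 4, 8 and 24 h, and plasma was separated. Samples were precipitated with acetonitrile, with tolbutamide as internal standard, then quantified by UPLC-MS/MS (MRM). Parameters came from noncompartmental analysis.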

[5] = Apparent half life in CD-1 mouse kidney at 2.5 mg/kg, ip measured for 24 hrs by LC-MS/MS analysis; assay type: ADME, organism-based; details: in vivo; in short: as §1
[6] = AUC (0 to infinity) in CD-1 mouse liver at 2.5 mg/kg, ip measured for 24 hrs by LC-MS/MS analysis; assay type: ADME, organism-based; design: time 24 hrs, dose 2.5 mg/kg, route ip; details: in vivo; in short: as §1
[7] = Cmax in CD-1 mouse liver at 2.5 mg/kg, ip measured for 24 hrs by LC-MS/MS analysis; assay type: ADME, organism-based; design: time 24 hrs, dose 2.5 mg/kg, route ip; details: in vivo; in short: as §1
[8] = Apparent half life in CD-1 mouse liver at 2.5 mg/kg, ip measured for 24 hrs by LC-MS/MS analysis; assay type: ADME, organism-based; details: in vivo; in short: as §1
[9] = Tmax in CD-1 mouse plasma at 2.5 mg/kg, iv measured for 24 hrs by LC-MS/MS analysis; assay type: ADME, organism-based; details: in vivo; in short: as §2
[10] = Terminal half life in CD-1 mouse plasma at 2.5 mg/kg, iv measured for 24 hrs by LC-MS/MS analysis; assay type: ADME, organism-based; details: in vivo; in short: as §2
BNC3 = experiment: Antiproliferative activity against human BNC3 cells assessed as suppression of cell growth incubated for 24 to 72 hrs by CCK-8 assay; assay type: functional, cell-based; details: dose 10-300 µM, time 24-72 hrs
In short: (§3)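 Primary patient-derived glioblastoma lines were grown in RPMI 1640 with 10% FBS. Cells were seeded at 3,000 per well and dosed 24 h later at 10, 50, 100, 200 and 300 μM for 24 or 72 h, with BiCNU as control. CCK-8 was added and OD450 read after 2 h at 37 °C. Data are % cell survival, from 3 independent replicates.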

WSU-HN30 = experiment: Antiproliferative activity against human WSU-HN30 cells assessed as suppression of cell growth incubated for 24 to 72 hrs by CCK-8 assay; assay type: functional, cell-based; details: dose 10-300 µM, time 24-72 hrs
In short: (§4)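 Radiotherapy-resistant HNSCC lines were used: HN30 from pharynx SCC and HN31 from a lymph-node metastasis of the same patient. Cells in RPMI 1640 with 10% FBS were seeded at 3,000 per well and treated 24 h later with 10–300 μM (5 levels) for 24 or 72 h, with cisplatin as control. CCK-8 was read at OD450 after 2 h. Data are % survival, n = 3 independent experiments.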

[11] = Clearance in CD-1 mouse plasma at 2.5 mg/kg, iv measured for 24 hrs by LC-MS/MS analysis relative to hepatic blood flow; assay type: ADME, organism-based; details: in vivo; in short: as §2
BNC6 = experiment: Antiproliferative activity against human BNC6 cells assessed as suppression of cell growth incubated for 24 to 72 hrs by CCK-8 assay; assay type: functional, cell-based; details: dose 10-300 µM, time 24-72 hrs; in short: as §3
[12] = Apparent half life in CD-1 mouse plasma at 2.5 mg/kg, ip measured for 24 hrs by LC-MS/MS analysis; assay type: ADME, organism-based; details: in vivo; in short: as §2
[13] = AUC (0 to infinity) in CD-1 mouse plasma at 2.5 mg/kg, iv measured for 24 hrs by LC-MS/MS analysis; assay type: ADME, organism-based; design: dose 2.5 mg/kg, time 24 hrs, route iv; in short: as §2
[14] = Volume of distribution in CD-1 mouse plasma at 2.5 mg/kg, iv measured for 24 hrs by LC-MS/MS analysis; assay type: ADME, organism-based; details: in vivo; in short: as §2
[15] = Bioavailability in CD-1 mouse plasma at 2.5 mg/kg, ip measured for 24 hrs by LC-MS/MS analysis; assay type: ADME, organism-based; details: in vivo; in short: as §2
[16] = Antiproliferative activity against human BNC6 cells assessed as inhibition of cell growth incubated for 72 hrs by CCK-8 assay; assay type: functional, cell-based; details: BNC6, 72 h; in short: as §3
[17] = Cmax in CD-1 mouse plasma at 2.5 mg/kg, iv measured for 24 hrs by LC-MS/MS analysis; assay type: ADME, organism-based; design: time 24 hrs, dose 2.5 mg/kg, route iv; details: in vivo; in short: as §2
[18] = AUC (0 to infinity) in CD-1 mouse kidney at 2.5 mg/kg, ip measured for 24 hrs by LC-MS/MS analysis; assay type: ADME, organism-based; design: time 24 hrs, dose 2.5 mg/kg, route ip; details: in vivo; in short: as §1
WSU-HN31 = experiment: Antiproliferative activity against human WSU-HN31 cells assessed as suppression of cell growth incubated for 24 to 72 hrs by CCK-8 assay; assay type: functional, cell-based; details: dose 10-300 µM, time 24-72 hrs; in short: as §4
[19] = Cytotoxicity against human MCF-10A cells assessed as inhibition of cell growth incubated for 72 hrs by Hoechst 33342/propidium iodide staining based fluorescence analysis; assay type: toxicity; details: human, MCF-10A cells
[20] = Cmax in CD-1 mouse plasma at 2.5 mg/kg, ip measured for 24 hrs by LC-MS/MS analysis; assay type: ADME, organism-based; design: dose 2.5 mg/kg, time 24 hrs, route ip; details: in vivo; in short: as §2
[21] = Antiproliferative activity against human WSU-HN30 cells assessed as inhibition of cell growth incubated for 72 hrs by CCK-8 assay; assay type: functional, cell-based; details: WSU-HN30, 72 h; in short: as §4
[22] = Tmax in CD-1 mouse liver at 2.5 mg/kg, ip measured for 24 hrs by LC-MS/MS analysis; assay type: ADME, organism-based; details: in vivo; in short: as §1
[23] = Antiproliferative activity against human WSU-HN31 cells assessed as inhibition of cell growth incubated for 72 hrs by CCK-8 assay; assay type: functional, cell-based; details: WSU-HN31, 72 h; in short: as §4
[24] = Tmax in CD-1 mouse kidney at 2.5 mg/kg, ip measured for 24 hrs by LC-MS/MS analysis; assay type: ADME, organism-based; details: in vivo; in short: as §1
[25] = Antiproliferative activity against human BNC3 cells assessed as inhibition of cell growth incubated for 72 hrs by CCK-8 assay; assay type: functional, cell-based; details: BNC3, 72 h; in short: as §3
[26] = Tmax in CD-1 mouse brain at 2.5 mg/kg, ip measured for 24 hrs by LC-MS/MS analysis; assay type: ADME, organism-based; details: in vivo; in short: as §1
[27] = AUC (0 to infinity) in CD-1 mouse plasma at 2.5 mg/kg, ip measured for 24 hrs by LC-MS/MS analysis; assay type: ADME, organism-based; design: dose 2.5 mg/kg, time 24 hrs, route ip; in short: as §2
[28] = Stability in mouse plasma assessed as drug degradation; assay type: ADME, cell-free
[29] = Stability in mouse liver microsomes assessed as drug degradation; assay type: ADME, Microsome

**Q.** For `C=C(C[C@H](N)C(=O)O)C(=O)NCc1ccc(F)cc1`, which AUC [1] is on record?
**A.** Its AUC is 44 ng·h/g.

**Q.** What about the Cmax [2] of the same compound?
**A.** The Cmax was 17681 ng/g.

**Q.** What about the IC50 at 24 h [3] of the same compound?
**A.** The IC50 at 24 h was > 1000 µM.

**Q.** And the Tmax [4]?
**A.** Its Tmax is 13.2 min.

**Q.** What about the “t1/2(app)” value [5] of the same compound?
**A.** The value was 27.6 min.

**Q.** And the AUC [6]?
**A.** Its AUC is 10596 ng·h/g.

**Q.** And the Cmax [7]?
**A.** Its Cmax is 7291 ng/g.

**Q.** What about the “t1/2(app)” value [8] of the same compound?
**A.** The value was 25.8 min.

**Q.** And the Tmax [9]?
**A.** Its Tmax is 7.2 min.

**Q.** What about the “beta t1/2” value [10] of the same compound?
**A.** Its value is 48 min.

**Q.** And the Activity (BNC3)?
**A.** Its Activity is “Dose-Dependent Effect”.

**Q.** What about the Activity (WSU-HN30) of the same compound?
**A.** The Activity was “Dose-Dependent Effect”.

**Q.** And the CL [11]?
**A.** Its CL is 31%.

**Q.** What about the Activity (BNC6) of the same compound?
**A.** The Activity was “Dose-Dependent Effect”.

**Q.** What about the “t1/2(app)” value [12] of the same compound?
**A.** The value was 25.8 min.

**Q.** And the AUC(0-inf) [13]?
**A.** Its AUC(0-inf) is 1460 ng·h/mL.

**Q.** And the Vd [14]?
**A.** The Vd was 4.6 L/kg.

**Q.** And the F [15]?
**A.** The F was 66%.

**Q.** And the IC50 [16]?
**A.** Its IC50 is 189 µM.

**Q.** And the Cmax [17]?
**A.** The Cmax was 3016 ng/mL.

**Q.** And the AUC [18]?
**A.** The AUC was 21944 ng·h/g.

**Q.** And the Activity (WSU-HN31)?
**A.** Its Activity is “Dose-Dependent Effect”.

**Q.** And the IC50 at 72 h [19]?
**A.** Its IC50 at 72 h is > 1000 µM.

**Q.** What about the Cmax [20] of the same compound?
**A.** The Cmax was 1543 ng/mL.

**Q.** What about the IC50 [21] of the same compound?
**A.** The IC50 was 102 µM.

**Q.** And the Tmax [22]?
**A.** The Tmax was 60 min.

**Q.** And the IC50 [23]?
**A.** Its IC50 is 196 µM.

**Q.** What about the Tmax [24] of the same compound?
**A.** Its Tmax is 30 min.

**Q.** And the IC50 [25]?
**A.** The IC50 was 169 µM.

**Q.** And the Tmax [26]?
**A.** Its Tmax is 30 min.

**Q.** And the AUC(0-inf) [27]?
**A.** Its AUC(0-inf) is 967 ng·h/mL.

**Q.** What does the source list for `NCc1ccc(F)cc1`?
**A.** Stability [28]: Unstable; Stability [29]: Unstable
